Screening results (PubChem)
KCNQ1 pot – potentiators or activators of KCNQ1 channel, primary screen, cell-based, thallium flux, high-throughput. B-score at 10 µM. 310,000 compounds, 0.35% hits. CHO-K1 KCNQ1, thallium flux FluxOR fluorescence; active compounds read high. Potassium voltage-gated channel subfamily KQT member 1 (Homo sapiens), P51787;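 active means fluorescence ratio B-score, a plate-corrected score, at least three library SD, with initial intensity B-score within 5 SD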
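Schedule – 37 °C overnight plating, 90-min dark dye load, 20-min compound pretreatment · System – stable KCNQ1 CHO-K1 line · Probe or stimulus – thallium- and potassium-containing depolarizing buffer · Measured by – kinetic FluxOR fluorescence, 10 s baseline plus 110 s post-stimulus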
KCNK9 inh – KCNK9 potassium channel inhibitors, primary screen, HEK293 cells, thallium flux; FluxOR thallium flux fluorescence; active compounds read low; 310,000 compounds, 1.2% hits; B-score at 10 µM; Potassium channel subfamily K member 9 (Homo sapiens), Q9NPC2;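 active means ratio B-score over 3 SD below the library mean, with starting fluorescence within 5 SD of its mean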;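 further: negative B-score means less thallium flux so channel inhibition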
KCNQ1 inh – inhibitors of human KCNQ1 channel, primary screen, cell-based, thallium flux, high-throughput; 310,000 compounds, 1.3% hits; CHO-K1 KCNQ1, FluxOR thallium flux fluorescence; active compounds read high; B-score at 10 µM;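 active means compounds whose thallium flux B-score, printed positive for inhibition, exceeds three library SD while starting fluorescence stays within three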;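 further: channel opened by potassium depolarization with thallium stimulus after 20 min compound exposure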
KCNK3 block – human KCNK3 channel inhibitors, primary screen, CHO cells, FluxOR thallium flux, B-score; Potassium channel subfamily K member 3 (Homo sapiens), O14649; FluxOR fluorescence; active compounds read low; B-score at 10 µM; 340,000 compounds, 0.84% hits;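 active means B-score under library mean minus 4 SD, starting fluorescence ratio at most library mean plus 5 SD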;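 further: more negative B-score means stronger inhibition of thallium flux through KCNK3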
hERG rescue – hERG rescue from dofetilide block, primary screen, cell-based, CHO-hERG, FluxOR thallium flux, dofetilide IC70. Voltage-gated inwardly rectifying potassium channel KCNH2 (Homo sapiens), Q12809. AID 1511, 2009. dofetilide IC70 present. activation (rescue from dofetilide block), less the hit threshold, % at 10 µM. 310,000 compounds, 0.51% hits;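 active means activation above the mean of controls blocked by dofetilide plus 5 SD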;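 further: thallium influx through hERG after potassium depolarization seen as dye fluorescence rise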
Target sequence (Q12809 whole entry, looked up): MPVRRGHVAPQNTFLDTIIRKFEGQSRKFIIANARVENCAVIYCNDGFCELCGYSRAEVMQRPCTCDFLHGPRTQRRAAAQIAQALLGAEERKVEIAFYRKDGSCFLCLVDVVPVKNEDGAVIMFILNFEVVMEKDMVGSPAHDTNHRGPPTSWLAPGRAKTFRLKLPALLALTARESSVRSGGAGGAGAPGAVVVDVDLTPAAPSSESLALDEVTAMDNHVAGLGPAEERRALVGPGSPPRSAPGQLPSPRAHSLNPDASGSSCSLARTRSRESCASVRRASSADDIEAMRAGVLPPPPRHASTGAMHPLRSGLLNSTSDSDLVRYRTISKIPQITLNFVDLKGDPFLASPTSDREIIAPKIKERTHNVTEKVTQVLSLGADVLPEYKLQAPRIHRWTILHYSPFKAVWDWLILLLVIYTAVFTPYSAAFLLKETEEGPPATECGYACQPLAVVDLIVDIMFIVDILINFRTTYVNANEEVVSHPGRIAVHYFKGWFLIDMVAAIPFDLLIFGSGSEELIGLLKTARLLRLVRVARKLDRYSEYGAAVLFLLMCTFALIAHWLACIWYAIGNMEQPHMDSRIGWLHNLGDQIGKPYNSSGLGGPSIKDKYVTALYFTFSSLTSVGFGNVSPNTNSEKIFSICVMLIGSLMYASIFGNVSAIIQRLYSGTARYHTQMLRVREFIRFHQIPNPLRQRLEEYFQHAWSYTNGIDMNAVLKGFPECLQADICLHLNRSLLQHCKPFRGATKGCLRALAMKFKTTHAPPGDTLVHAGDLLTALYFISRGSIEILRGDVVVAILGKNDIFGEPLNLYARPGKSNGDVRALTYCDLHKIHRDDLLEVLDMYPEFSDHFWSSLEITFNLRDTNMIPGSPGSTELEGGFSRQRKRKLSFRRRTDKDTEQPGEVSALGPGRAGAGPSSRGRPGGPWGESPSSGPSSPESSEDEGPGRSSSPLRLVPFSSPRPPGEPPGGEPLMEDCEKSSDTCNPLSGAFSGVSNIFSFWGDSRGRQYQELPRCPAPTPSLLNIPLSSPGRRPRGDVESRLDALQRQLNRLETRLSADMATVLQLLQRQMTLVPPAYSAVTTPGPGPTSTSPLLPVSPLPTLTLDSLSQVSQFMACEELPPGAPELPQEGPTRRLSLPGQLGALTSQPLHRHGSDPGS
Kir21 inh – inhibitors of mouse Kir2.1 inward-rectifier potassium channel | Inward rectifier potassium channel 2 (Mus musculus), P35561 | HEK293-Kir2.1, FluxOR thallium flux fluorescence; active compounds read low | B-score at 10 µM | 310,000 compounds, 0.85% hits | AID 1672, 2009;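 active means fluorescence ratio B-score at or below minus 3 SD of library scores, with starting-brightness B-score within 2 SD, cut at about -4.2 in these data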;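 further: channel flux triggered by added potassium and thallium sulfate stimulus; B-score of peak minus minimum fluorescence over baseline after thallium stimulus; more negative B-score means stronger Kir2.1 block with less thallium influx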
KCNK3 inh conf – retest of human KCNK3 channel inhibitors, confirmation, CHO cells, FluxOR thallium flux, triplicate. 2,400 compounds, 99% hits. shares compounds with KCNK3 block. AID 651638, 2012. FluxOR fluorescence; 0% buffer, 100% carvedilol maximal block. ratio percent of control, % at 10 µM;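 active means ratio percent of control, averaged over triplicates, above buffer control mean plus 5 SD, cut at about 64% in these data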;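 further: ratio is the fluorescence rise from min to max over baseline after thallium stimulus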
KCNK3 uninduced – thallium flux inhibition in non-induced cells, primary screen, counter-screen for KCNK3 inhibitor project, cell-based, non-induced KCNK3 line, FluxOR thallium, triplicate | shares compounds with KCNK3 block | thallium flux ratio (lower = more inhibition) at 10 µM | 2,400 compounds, 40% hits | non-induced KCNK3 parental cells; active compounds read low;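 active means thallium flux ratio, averaged over three wells, more than 5 SD below the buffer control mean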;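 further: host cells are CHO cells without KCNK3 induction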
Large screens that a line does not name were inactive (follow-up assays come after a bar, where shown). Rows were chosen to be rich in hits. Some 3.7% of all compounds tested hit in one or more screens of this group.

Cc1ccc(C)c(NC(=O)CSc2nnc(NC(=O)C3CC3)s2)c1	none
Oc1ccccc1Nc1nc(NCc2ccccc2)c2ccccc2n1	KCNK3 block -12 | KCNK3 inh conf 137 | KCNK3 uninduced inactive
CCOC(=O)C1CCN(C(=O)c2sccc2Cl)CC1	none
CNc1ccc(Br)cc(C(=O)/C=C/c2ccc(Cl)cc2Cl)c1=O	KCNQ1 inh 10, KCNK3 block -9.7 | KCNK3 inh conf 117 | KCNK3 uninduced 0.12
CCOC(=O)c1cc(C#N)c(N2CCN(c3ccccn3)CC2)nc1-c1ccccc1	KCNK3 block -9.4 | KCNK3 inh conf 99 | KCNK3 uninduced inactive
OC1CCN(c2c3c(nc4cc(-c5cccc(F)c5)nn24)CCCC3)CC1	KCNK3 block -8.9 | KCNK3 inh conf 122 | KCNK3 uninduced inactive
O=[N+]([O-])c1c(Nc2ccc(O)cc2)cc(Cl)c2nonc12	KCNQ1 inh 9, KCNK3 block -11, Kir21 inh -6.5 | KCNK3 inh conf 164 | KCNK3 uninduced 0.054
O=C(c1ccccc1)C1CCN(c2ncccc2[N+](=O)[O-])CC1	KCNK3 block -8.81 | KCNK3 inh conf 84.7 | KCNK3 uninduced inactive
Cc1c([N+](=O)[O-])cc(C(=O)Nc2ccc(NC(=O)c3ccco3)cc2)cc1[N+](=O)[O-]	none
COc1ccc(/C=C2\SC(=S)NC2=O)cc1OS(=O)(=O)c1ccc(NC(C)=O)cc1	KCNQ1 inh 13, KCNK3 block -10 | KCNK3 inh conf 124 | KCNK3 uninduced inactive
Cc1ccc(NC(=O)CSc2n[nH]c(C)c2[N+](=O)[O-])cc1	none
Cc1cccc2cc(CN(Cc3ccco3)C(=O)Nc3cccc(C#N)c3)c(Cl)nc12	KCNQ1 inh 6, KCNK3 block -9.3 | KCNK3 inh conf 122 | KCNK3 uninduced 0.14
S=c1nc(C23CC4CC(CC(C4)C2)C3)[nH][nH]1	none
O=C(COc1cccc2ccccc12)N1c2ccccc2CCc2ccccc21	KCNK3 block -13 | KCNK3 inh conf 120 | KCNK3 uninduced 0.15
O=C1c2[nH]nc(-c3ccccc3O)c2C(c2cccc(Cl)c2)N1Cc1ccco1 (stereo not drawn)	none
Cc1nc(Cl)c(C#N)cc1-c1ccccc1	none
COC(=O)c1sccc1NC(=S)N1CCN(c2ccccc2F)CC1	none
CN(C(=O)Nc1ccc(Cl)cc1Cl)C1CCCC1	KCNK3 block -9.11 | KCNK3 inh conf 76.0 | KCNK3 uninduced inactive
COc1ccc(-c2[nH]ncc2CN(C)C(C)c2cccs2)c(F)c1 (stereo not drawn)	KCNK3 block -9.5 | KCNK3 inh conf 101 | KCNK3 uninduced inactive
COc1ccc(C(C)=O)cc1COc1ccc(F)cc1	KCNK3 block -9.2 | KCNK3 inh conf 115 | KCNK3 uninduced inactive
O=C(Nc1ccccc1Cl)N1CCCN(c2nc(-c3ccccc3)ns2)CC1	KCNK9 inh -7, KCNK3 block -12 | KCNK3 inh conf 112 | KCNK3 uninduced inactive
O=C(Nc1ccc(Br)c(C(F)(F)F)c1)c1ccc(C(F)(F)F)cc1	KCNQ1 inh 12, KCNK3 block -10 | KCNK3 inh conf 119 | KCNK3 uninduced 0.1
